Experimental data from PMC11309612 (Medicine, 2024).
Several values for one entry are separate records, joined by “and”; a condition that tells them apart may be missing. Identical values can stand only once. Like-named read-outs stand apart in the source and are kept apart here.

Legend:
[1] = system: BJ human healthy fibroblast cells; test: WST-1 cytotoxicity assay in BJ cells; type: cell-based; settings: for IC50: read-out: IC50 according to WST-1 results
In short: (§1)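 U-87 MG glioblastoma cells or BJ foreskin fibroblasts were seeded at 3 × 10^3 per well and left 24 h. Test compound, freshly diluted in medium, was applied at 0.97–500 µM (ten concentrations) for 24 or 48 h. WST-1 reagent was added per kit and absorbance read at 540 nm. There were 7 wells per concentration and 3 independent experiments. The 0.1% DMSO control was set to 100% viability, and IC50 was derived from the % viability values.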

[2] = system: U-87 MG cells; test: Caspase-3 activation in flow cytometry; type: cell-based, human; settings: for Caspase-3 levels compared to the control / Caspase-3-positive cells % (lower right quadrant): IC50 concentration; for Caspase-3 levels compared to the control: 48th hour; for Caspase-3-positive cells % (lower right quadrant): n = 3, mean ± SD, control 0.6 ± 0.3
In short: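 U-87 MG cells were seeded at 1 × 10^5 per well in 6-well plates and exposed for 48 h to 150 μM test compound or 45 μM comparator, with 0.1% DMSO as control. After a PBS wash, cells were fixed and permeabilised with cytofix/cytoperm for 20 min on ice, then stained with PE rabbit anti-active caspase-3 for 30 min at room temperature. Flow cytometry gave quadrant %; n = 3, mean ± SD.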

[3] = system: U-87 MG cells; test: Mitochondrial membrane integrity; type: cell-based, human; settings: for Increase of mitochondrial depolarization levels compared to the control: IC50 concentration, 48th hour; for JC-1-positive cells % (lower quadrant), mitochondrial depolarization: JC-1, IC50 concentration, n = 3, mean ± SD, control 12.3 ± 2.0
In short: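 U-87 MG cells were treated for 48 h with 150 μM test compound or 45 μM comparator, with 0.1% DMSO as control. Cells were pelleted at 1200 rpm for 5 min and incubated in JC-1 working solution for 15 min at 37°C. They were washed, resuspended in kit assay solution and read by flow cytometry. Upper-quadrant (viable) and lower-quadrant (JC-1-positive, depolarised) percentages were recorded; n = 3, mean ± SD.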

[4] = system: U-87 MG cells; test: Annexin V and Propidium iodide staining apoptosis assay in flow cytometry; type: cell-based, human; settings: for Increase of late apoptotic effects compared to U-87 MG control group: IC50 concentration, 48th hour
In short: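 U-87 MG cells were cultured in EMEM with 10% FBS, 1% penicillin-streptomycin and 1% L-glutamine at 37°C in 5% CO2. Cells were exposed for 48 h to 150 μM test compound or 45 μM comparator, with 0.1% DMSO as control. They were detached, pelleted and washed twice in cold PBS. Annexin V/PI staining ran 20 min at room temperature in the dark, then binding buffer was added and flow cytometry was read within 30 min. Quadrant %, n = 3, mean ± SD.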

[5] = system: U-87 MG human glioblastoma cells; test: WST-1 antiproliferative assay in U-87 MG cells; type: cell-based; settings: for IC50: read-out: IC50 according to WST-1 results; for % viability value at the highest concentration: WST-1, highest concentration (500 µM)
In short: as §1

Row | IC50 ([5]; U-87 MG cells, 24 h incubation) | IC50 ([5]; U-87 MG cells, 48 h incubation) | SMILES | IC50 ([1]; Homo sapiens, BJ, 24 h) | IC50 ([1]; Homo sapiens, BJ, 48 h) | viability at 45.68 µM ([2]; Homo sapiens, U-87 MG, 48 h, read-out: Viable cells % (lower left quadrant)) | Caspase-3 levels compared to the control [2] | Caspase-3-positive cells % (lower right quadrant) ([2]; 48 h) | viability at 45.68 µM ([3]; Homo sapiens, U-87 MG, 48 h, read-out: Viable cells % (upper quadrant)) | Increase of mitochondrial depolarization levels compared to the control [3] | JC-1-positive cells % (lower quadrant), mitochondrial depolarization ([3]; 48 h) | viability at 45.68 µM ([4]; Homo sapiens, U-87 MG, read-out: Viable cells % (lower left quadrant)) | Increase of late apoptotic effects compared to U-87 MG control group [4] | IC50 ([5]; Homo sapiens, U-87 MG, 24 h) | IC50 ([5]; Homo sapiens, U-87 MG, 48 h) | IC50 ([1]; BJ cells, 24 h incubation) | IC50 ([1]; BJ cells, 48 h incubation) | % viability value at the highest concentration ([5]; U-87 MG, 24 hours) | % viability value at the highest concentration ([5]; U-87 MG, 48 hours) | Cytotoxic effect on BJ cells ([1]; WST-1, especially at the 48th hour)
1 |  |  | O=NN(CCCl)C(=O)NCCCl [Carmustine, carmustine] | 144 µM | 81.4 µM | 96.2 ± 0.9% | did not show any difference | 3.8 ± 1.0% | 41.4 ± 3.8% | ~4.7 times | 58.6 ± 3.80% | 57.6 ± 6.96% | approximately 3 times | 40.6 µM | 45.7 µM |  |  |  |  | 
2 | 256 µM | 150 µM | NC(=O)[C@H](CCCN=C(N)CCl)NC(=O)c1ccccc1 [Cl-amidine, chlorine-amidine] |  |  |  | did not show any difference | 2.8 ± 0.9% |  | approximately 4.5 times | 54.7% and 54.7 ± 11.60% |  | 2.5 times |  |  | 604 µM | 549 µM | 41.16% | 35.64% | 
3 |  |  | O=P1(N(CCCl)CCCl)NCCCO1 (stereo not shown) [Cyclophosphamide, cyclophosphamide] | 650 µM | 3970 µM |  |  |  |  |  |  |  |  | 581 µM | 580 µM |  |  |  |  | did not have a cytotoxic effect
